# ChEMBL document CHEMBL3286116, “Synthesis, biological evaluation and structure-activity correlation study of a series of imidazol-based compounds as Candida albicans inhibitors” (Eur J Med Chem, 2014)
# Experiments:
# Type in all cases: functional
# Candida albicans [1] = test: Antifungal activity against Candida albicans ATCC 90028 after 48 hrs by CLSI broth microdilution method; conditions: ATCC 90028, 48 h
# In short: (§1)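 Yeast CLSI broth microdilution (M27-A3). Compounds dissolved in DMSO at 100× the top test concentration, then diluted as serial two-fold dilutions in RPMI 1640 to final 0.125–64. Inoculum was 1.0–1.5 × 10^3 cells mL−1, incubated at 35 °C and read for growth at 48 h. MIC is the lowest concentration giving ≥50% growth inhibition versus growth control. Reported as the median of five replicates and as the geometric mean.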
# Candida albicans [2] = test: Antifungal activity against Candida albicans ATCC 20891 after 48 hrs by CLSI broth microdilution method; conditions: ATCC 20891, 48 h; in short: as §1
# Candida albicans [3] = test: Antifungal activity against Candida albicans PMC 1011 after 48 hrs by CLSI broth microdilution method; conditions: PMC 1011, 48 h; in short: as §1
# Pichia kudriavzevii [4] = test: Antifungal activity against Candida krusei DSM 6128 after 48 hrs by CLSI broth microdilution method; conditions: DSM 6128, 48 h; in short: as §1
# Pichia kudriavzevii [5] = test: Antifungal activity against Candida krusei PMC 0613 after 48 hrs by CLSI broth microdilution method; conditions: PMC 0613, 48 h; in short: as §1
# Candida tropicalis [6] = test: Antifungal activity against Candida tropicalis PMC 0910 after 48 hrs by CLSI broth microdilution method; conditions: PMC 0910, 48 h; in short: as §1
# Candida tropicalis [7] = test: Antifungal activity against Candida tropicalis DSM 11953 after 48 hrs by CLSI broth microdilution method; conditions: DSM 11953, 48 h; in short: as §1
# Candida parapsilosis [8] = test: Antifungal activity against Candida parapsilosis DSM 11224 after 48 hrs by CLSI broth microdilution method; conditions: Lodderomyces parapsilosis, DSM 11224, 48 h; in short: as §1
# Candida parapsilosis [9] = test: Antifungal activity against Candida parapsilosis ATCC 22019 after 48 hrs by CLSI broth microdilution method; conditions: Lodderomyces parapsilosis, ATCC 22019, 48 h; in short: as §1
# Nakaseomyces glabratus [10] = test: Antifungal activity against Candida glabrata PMC 0805 after 48 hrs by CLSI broth microdilution method; conditions: PMC 0805, 48 h; in short: as §1
# Nakaseomyces glabratus [11] = test: Antifungal activity against Candida glabrata PMC 0807 after 48 hrs by CLSI broth microdilution method; conditions: PMC 0807, 48 h; in short: as §1
# Cryptococcus neoformans [12] = test: Antifungal activity against Cryptococcus neoformans PMC 2123 after 72 hrs by CLSI broth microdilution method; conditions: PMC 2123, 72 h
# In short: (§2)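 Cryptococcus neoformans tested by CLSI broth microdilution in RPMI 1640, with serial two-fold dilutions from DMSO stocks at 100× the top concentration, final 0.125–64. Inoculum was 1.0–1.5 × 10^3 cells mL−1 at 35 °C, with growth read at 72 h. MIC is the lowest concentration with ≥50% growth inhibition versus control. Median of five replicates, plus geometric mean.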
# Cryptococcus neoformans [13] = test: Antifungal activity against Cryptococcus neoformans PMC 2136 after 72 hrs by CLSI broth microdilution method; conditions: PMC 2136, 72 h; in short: as §2
# Cryptococcus neoformans [14] = test: Antifungal activity against Cryptococcus neoformans PMC 2115 after 72 hrs by CLSI broth microdilution method; conditions: PMC 2115, 72 h; in short: as §2
# Cryptococcus neoformans [15] = test: Antifungal activity against Cryptococcus neoformans PMC 2103 after 72 hrs by CLSI broth microdilution method; conditions: PMC 2103, 72 h; in short: as §2
# Cryptococcus neoformans [16] = test: Antifungal activity against Cryptococcus neoformans PMC 2107 after 72 hrs by CLSI broth microdilution method; conditions: PMC 2107, 72 h; in short: as §2
# Cryptococcus neoformans [17] = test: Antifungal activity against Cryptococcus neoformans PMC 2102 after 72 hrs by CLSI broth microdilution method; conditions: PMC 2102, 72 h; in short: as §2
# Cryptococcus neoformans [18] = test: Antifungal activity against Cryptococcus neoformans DSM 11959 after 72 hrs by CLSI broth microdilution method; conditions: DSM 11959, 72 h; in short: as §2
# Cryptococcus neoformans [19] = test: Antifungal activity against Cryptococcus neoformans PMC 2111 after 72 hrs by CLSI broth microdilution method; conditions: PMC 2111, 72 h; in short: as §2
# [20] = test system: Trichophyton mentagrophytes; test: Antifungal activity against Trichophyton mentagrophytes DSM 4870 after 72 hrs by CLSI broth microdilution method; conditions: DSM 4870, 72 h
# In short: (§3)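 Dermatophytes tested by CLSI broth microdilution for filamentous fungi (M38-A2). Serial two-fold dilutions of DMSO-dissolved compound in RPMI 1640, final 0.125–64. Inoculum was 0.4–5 × 10^4 CFU mL−1, incubated at 35 °C and read at 72 h. MIC80 is the lowest concentration giving ≥80% growth inhibition versus growth control. Median of five replicates, plus geometric mean.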
# [21] = test system: Trichophyton mentagrophytes; test: Antifungal activity against Trichophyton mentagrophytes PMC 6515 after 72 hrs by CLSI broth microdilution method; conditions: PMC 6515, 72 h; in short: as §3
# [22] = test system: Trichophyton mentagrophytes; test: Antifungal activity against Trichophyton mentagrophytes PMC 6531 after 72 hrs by CLSI broth microdilution method; conditions: PMC 6531, 72 h; in short: as §3
# [23] = test system: Trichophyton mentagrophytes; test: Antifungal activity against Trichophyton mentagrophytes PMC 6509 after 72 hrs by CLSI broth microdilution method; conditions: PMC 6509, 72 h; in short: as §3
# [24] = test system: Trichophyton mentagrophytes; test: Antifungal activity against Trichophyton mentagrophytes PMC 6503 after 72 hrs by CLSI broth microdilution method; conditions: PMC 6503, 72 h; in short: as §3
# [25] = test system: Trichophyton mentagrophytes; test: Antifungal activity against Trichophyton mentagrophytes PMC 6552 after 72 hrs by CLSI broth microdilution method; conditions: PMC 6552, 72 h; in short: as §3
# Nannizzia gypsea [26] = test: Antifungal activity against Microsporum gypseum PMC 7303 after 72 hrs by CLSI broth microdilution method; conditions: PMC 7303, 72 h; in short: as §3
# Nannizzia gypsea [27] = test: Antifungal activity against Microsporum gypseum PMC 7331 after 72 hrs by CLSI broth microdilution method; conditions: PMC 7331, 72 h; in short: as §3
# Nannizzia gypsea [28] = test: Antifungal activity against Microsporum gypseum DSM 3824 after 72 hrs by CLSI broth microdilution method; conditions: DSM 3824, 72 h; in short: as §3
# Candida albicans [29] = test: Antifungal activity against Candida albicans ATCC 24433 after 48 hrs by CLSI broth microdilution method; conditions: ATCC 24433, 48 h; in short: as §1
# Candida albicans [30] = test: Antifungal activity against Candida albicans ATCC 3153 after 48 hrs by CLSI broth microdilution method; conditions: ATCC 3153, 48 h; in short: as §1
# Candida albicans [31] = test: Antifungal activity against Candida albicans ATCC 10231 after 48 hrs by CLSI broth microdilution method; conditions: ATCC 10231, 48 h; in short: as §1
# Candida albicans [32] = test: Antifungal activity against Candida albicans ATCC 76615 after 48 hrs by CLSI broth microdilution method; conditions: ATCC 76615, 48 h; in short: as §1
# Candida albicans [33] = test: Antifungal activity against Candida albicans ATCC 10261 after 48 hrs by CLSI broth microdilution method; conditions: ATCC 10261, 48 h; in short: as §1
MIC50 (Candida albicans [1]) [µg/mL],MIC50 (Candida albicans [2]) [µg/mL],MIC50 (Candida albicans [3]) [µg/mL],MIC50 (Pichia kudriavzevii [4]) [µg/mL],MIC50 (Pichia kudriavzevii [5]) [µg/mL],MIC50 (Candida tropicalis [6]) [µg/mL],MIC50 (Candida tropicalis [7]) [µg/mL],MIC50 (Candida parapsilosis [8]) [µg/mL],MIC50 (Candida parapsilosis [9]) [µg/mL],MIC50 (Nakaseomyces glabratus [10]) [µg/mL],MIC50 (Nakaseomyces glabratus [11]) [µg/mL],MIC50 (Cryptococcus neoformans [12]) [µg/mL],MIC50 (Cryptococcus neoformans [13]) [µg/mL],MIC50 (Cryptococcus neoformans [14]) [µg/mL],MIC50 (Cryptococcus neoformans [15]) [µg/mL],MIC50 (Cryptococcus neoformans [16]) [µg/mL],MIC50 (Cryptococcus neoformans [17]) [µg/mL],MIC50 (Cryptococcus neoformans [18]) [µg/mL],MIC50 (Cryptococcus neoformans [19]) [µg/mL],MIC80 [20] [µg/mL],SMILES,further results
4,8,4,128,8,16,64,8,1,8,32,2,2,4,2,2,4,2,2,8,O=C(O[C@@H](Cn1ccnc1)c1ccc(Cl)cc1)N1CCN(c2ccc(Cl)cc2)CC1,MIC80 [21]: 4 µg/mL; MIC80 [22]: 8 µg/mL; MIC80 [23]: 8 µg/mL; MIC80 [24]: 4 µg/mL; MIC80 [25]: 8 µg/mL; MIC80 (Nannizzia gypsea [26]): 8 µg/mL; MIC80 (Nannizzia gypsea [27]): 16 µg/mL; MIC80 (Nannizzia gypsea [28]): 8 µg/mL; MIC50 (Candida albicans [29]): 8 µg/mL; MIC50 (Candida albicans [30]): 4 µg/mL; MIC50 (Candida albicans [31]): 8 µg/mL; MIC50 (Candida albicans [32]): 8 µg/mL; MIC50 (Candida albicans [33]): 4 µg/mL
32,128,32,128,32,128,64,32,16,32,128,128,64,128,64,128,128,64,128,128,O=C(OC(Cn1ccnc1)c1ccc(F)cc1)N1CCN(C(=O)c2ccco2)CC1 (configuration not stated),MIC80 [21]: 128 µg/mL; MIC80 [22]: 64 µg/mL; MIC80 [23]: 64 µg/mL; MIC80 [24]: 128 µg/mL; MIC80 [25]: 128 µg/mL; MIC80 (Nannizzia gypsea [26]): 128 µg/mL; MIC80 (Nannizzia gypsea [27]): 128 µg/mL; MIC80 (Nannizzia gypsea [28]): 128 µg/mL; MIC50 (Candida albicans [29]): 128 µg/mL; MIC50 (Candida albicans [30]): 128 µg/mL; MIC50 (Candida albicans [31]): 64 µg/mL; MIC50 (Candida albicans [32]): 128 µg/mL; MIC50 (Candida albicans [33]): 128 µg/mL
8,8,8,64,16,32,128,4,16,64,64,128,16,64,8,16,32,16,16,64,O=C(OC(Cn1ccnc1)c1ccc(F)cc1)N1CCN(c2ccc([N+](=O)[O-])cc2)CC1 (configuration not stated),MIC80 [21]: 64 µg/mL; MIC80 [22]: 64 µg/mL; MIC80 [23]: 64 µg/mL; MIC80 [24]: 32 µg/mL; MIC80 [25]: 32 µg/mL; MIC80 (Nannizzia gypsea [26]): 32 µg/mL; MIC80 (Nannizzia gypsea [27]): 32 µg/mL; MIC80 (Nannizzia gypsea [28]): 64 µg/mL; MIC50 (Candida albicans [29]): 32 µg/mL; MIC50 (Candida albicans [30]): 16 µg/mL; MIC50 (Candida albicans [31]): 32 µg/mL; MIC50 (Candida albicans [32]): 128 µg/mL; MIC50 (Candida albicans [33]): 8 µg/mL
32,64,128,128,128,128,128,128,128,128,128,32,128,128,128,32,128,128,128,128,O=C(OC(Cn1ccnc1)c1ccc(Cl)cc1)N1CCN(C(=O)c2ccco2)CC1 (configuration not stated),MIC80 [21]: 128 µg/mL; MIC80 [22]: 128 µg/mL; MIC80 [23]: 128 µg/mL; MIC80 [24]: 128 µg/mL; MIC80 [25]: 128 µg/mL; MIC80 (Nannizzia gypsea [26]): 128 µg/mL; MIC80 (Nannizzia gypsea [27]): 128 µg/mL; MIC80 (Nannizzia gypsea [28]): 128 µg/mL; MIC50 (Candida albicans [29]): 128 µg/mL; MIC50 (Candida albicans [30]): 32 µg/mL; MIC50 (Candida albicans [31]): 64 µg/mL; MIC50 (Candida albicans [32]): 64 µg/mL; MIC50 (Candida albicans [33]): 32 µg/mL
